# Source: ChEMBL document CHEMBL1142136, “Contribution of target gene mutations and efflux to decreased susceptibility of Salmonella enterica serovar typhimurium to fluoroquinolones and other antimicrobials” (2007)
# Assays:
# Format in all cases: functional, Salmonella enterica subsp. enterica serovar Typhimurium
# Salmonella typhimurium [1] = test: Antimicrobial activity against Salmonella enterica serovar Typhimurium CHS38 gyrA+ with GyrA D87G mutation
# How it was run: (§1)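 MICs measured by broth microdilution on the Sensititre automated system and interpreted by CLSI broth microdilution standards. Ciprofloxacin was also tested by agar dilution, widening the range to 0.0075–128 μg/ml. Quality control strains were E. coli ATCC 25922 and 35218, E. faecalis ATCC 29212, S. aureus ATCC 29213 and P. aeruginosa ATCC 27853.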
# Salmonella typhimurium [2] = test: Antimicrobial activity against Salmonella enterica serovar Typhimurium S21-1 GyrA S83F mutant; how it was run: as §1
# Salmonella typhimurium [3] = test: Antimicrobial activity against Salmonella enterica serovar Typhimurium CHS18 tolC::Kan with GyrA S38F mutation; how it was run: as §1
# Salmonella typhimurium [4] = test: Antimicrobial activity against Salmonella enterica serovar Typhimurium S21-3 gyrA+ with ParC S80I mutation; how it was run: as §1
# Salmonella typhimurium [5] = test: Antimicrobial activity against Salmonella enterica serovar Typhimurium S21 gyrA+; how it was run: as §1
# Salmonella typhimurium [6] = test: Antimicrobial activity against Salmonella enterica serovar Typhimurium CHS14 acrAB::Kan with GyrA D87G mutation; how it was run: as §1
# Salmonella typhimurium [7] = test: Antimicrobial activity against Salmonella enterica serovar Typhimurium S21; how it was run: as §1
# Salmonella typhimurium [8] = test: Antimicrobial activity against Salmonella enterica serovar Typhimurium CS3 acrAB::Kan with GyrA S83F, D87N, ParC S80I mutation; how it was run: as §1
# Salmonella typhimurium [9] = test: Antimicrobial activity against Salmonella enterica serovar Typhimurium CS3 gyrA+ with GyrA S83F, D87N, ParC S80I mutation; how it was run: as §1
# Salmonella typhimurium [10] = test: Antimicrobial activity against Salmonella enterica serovar Typhimurium S21-2 with GyrA S83F, ParC S80I mutation; how it was run: as §1
# Salmonella typhimurium [11] = test: Antimicrobial activity against Salmonella enterica serovar Typhimurium CS3 with GyrA S83F, D87N, ParC S80I mutation; how it was run: as §1
# Salmonella typhimurium [12] = test: Antimicrobial activity against Salmonella enterica serovar Typhimurium CHS38 with GyrA D87G mutation; how it was run: as §1
# Salmonella typhimurium [13] = test: Antimicrobial activity against Salmonella enterica serovar Typhimurium CS9 with GyrA S83F, D87N, ParC S80I mutation; how it was run: as §1
# Salmonella typhimurium [14] = test: Antimicrobial activity against Salmonella enterica serovar Typhimurium S21-2 acrAB::Kan with GyrA S83F, ParC S80I mutation; how it was run: as §1
# Salmonella typhimurium [15] = test: Antimicrobial activity against Salmonella enterica serovar Typhimurium S21-4 tolC::Kan with GyrA S83F, ParC S80I mutation; how it was run: as §1
# Salmonella typhimurium [16] = test: Antimicrobial activity against Salmonella enterica serovar Typhimurium GyrA S21-1 acrAB::Kan with GyrA S83F mutation; how it was run: as §1
# Salmonella typhimurium [17] = test: Antimicrobial activity against Salmonella enterica serovar Typhimurium CHS18 acrAB::Kan with GyrA S38F mutation; how it was run: as §1
# Salmonella typhimurium [18] = test: Antimicrobial activity against Salmonella enterica serovar Typhimurium S21-2 gyrA+ with ParC S80I mutation; how it was run: as §1
# Salmonella typhimurium [19] = test: Antimicrobial activity against Salmonella enterica serovar Typhimurium CHS14 tolC::Kan with GyrA D87G mutant; how it was run: as §1
# Salmonella typhimurium [20] = test: Antimicrobial activity against Salmonella enterica serovar Typhimurium S21-3 tolC::Kan with GyrA S83F, ParC S80I mutation; how it was run: as §1
# Salmonella typhimurium [21] = test: Antimicrobial activity against Salmonella enterica serovar Typhimurium CHS38 tolC::Kan with GyrA D87G mutation; how it was run: as §1
# Salmonella typhimurium [22] = test: Antimicrobial activity against Salmonella enterica serovar Typhimurium CS1 acrAB::Kan with GyrA S83F, D87N, ParC S80I mutation; how it was run: as §1
# Salmonella typhimurium [23] = test: Antimicrobial activity against Salmonella enterica serovar Typhimurium CS9 gyrA+ with GyrA S83F, D87N, ParC S80I mutation; how it was run: as §1
# Salmonella typhimurium [24] = test: Antimicrobial activity against Salmonella enterica serovar Typhimurium CS1 with GyrA S83F, D87N, ParC S80I mutation; how it was run: as §1
# Salmonella typhimurium [25] = test: Antimicrobial activity against Salmonella enterica serovar Typhimurium S21-4 with GyrA S83F, ParC S80I mutation; how it was run: as §1
# Salmonella typhimurium [26] = test: Antimicrobial activity against Salmonella enterica serovar Typhimurium S21-4 gyrA+ with ParC S80I mutation; how it was run: as §1
# Salmonella typhimurium [27] = test: Antimicrobial activity against Salmonella enterica serovar Typhimurium S21-1 tolC::Kan with GyrA S83F mutation; how it was run: as §1
# Salmonella typhimurium [28] = test: Antimicrobial activity against Salmonella enterica serovar Typhimurium CHS18 with GyrA S38F mutation; how it was run: as §1
# Salmonella typhimurium [29] = test: Antimicrobial activity against Salmonella enterica serovar Typhimurium S21-1 gyrA+; how it was run: as §1
# Salmonella typhimurium [30] = test: Antimicrobial activity against Salmonella enterica serovar Typhimurium S21 tolC::Kan
# How it was run: (§2)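 MICs by automated broth microdilution panels, interpreted to CLSI broth microdilution standards. Ciprofloxacin additionally tested by agar dilution across 0.0075 to 128 μg/ml. Quality control strains: E. coli ATCC 25922 and 35218, Enterococcus faecalis ATCC 29212, S. aureus ATCC 29213, P. aeruginosa ATCC 27853. Test strains are kanamycin-marked deletion mutants of ground-beef isolate S21.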
# Salmonella typhimurium [31] = test: Antimicrobial activity against Salmonella enterica serovar Typhimurium CS1 tolC::Kan with GyrA S83F, D87N, ParC S80I mutation; how it was run: as §1
# Salmonella typhimurium [32] = test: Antimicrobial activity against Salmonella enterica serovar Typhimurium CHS18 gyrA+ with GyrA S38F mutation; how it was run: as §1
# Salmonella typhimurium [33] = test: Antimicrobial activity against Salmonella enterica serovar Typhimurium CS1 gyrA+ with GyrA S83F, D87N, ParC S80I mutation; how it was run: as §1
# Salmonella typhimurium [34] = test: Antimicrobial activity against Salmonella enterica serovar Typhimurium CHS14 with GyrA D87G mutation; how it was run: as §1
# Salmonella typhimurium [35] = test: Antimicrobial activity against Salmonella enterica serovar Typhimurium S21-4 acrAB::Kan with GyrA S83F, ParC S80I mutation; how it was run: as §1
# Salmonella typhimurium [36] = test: Antimicrobial activity against Salmonella enterica serovar Typhimurium S21-3 with GyrA S83F, ParC S80I mutation; how it was run: as §1
# Salmonella typhimurium [37] = test: Antimicrobial activity against Salmonella enterica serovar Typhimurium S21-3 acrAB::Kan with GyrA S83F, ParC S80I mutation; how it was run: as §1
# Salmonella typhimurium [38] = test: Antimicrobial activity against Salmonella enterica serovar Typhimurium S21-2 tolC::Kan with GyrA S83F, ParC S80I mutation; how it was run: as §1
# Salmonella typhimurium [39] = test: Antimicrobial activity against Salmonella enterica serovar Typhimurium CS9 acrAB::Kan with GyrA S83F, D87N, ParC S80I mutation; how it was run: as §1
# Salmonella typhimurium [40] = test: Antimicrobial activity against Salmonella enterica serovar Typhimurium S21 acrAB::Kan; how it was run: as §2
# Salmonella typhimurium [41] = test: Antimicrobial activity against Salmonella enterica serovar Typhimurium CHS38 acrAB::Kan with GyrA D87G mutation; how it was run: as §1
# Salmonella typhimurium [42] = test: Antimicrobial activity against Salmonella enterica serovar Typhimurium CS9 tolC::Kan with GyrA S83F, D87N, ParC S80I mutation; how it was run: as §1
# Salmonella typhimurium [43] = test: Antimicrobial activity against Salmonella enterica serovar Typhimurium CS3 tolC::Kan with GyrA S83F, D87N, parC S80I mutation; how it was run: as §1
# Salmonella typhimurium [44] = test: Antimicrobial activity against Salmonella enterica serovar Typhimurium CHS14 gyrA+ with GyrA D87G mutation; how it was run: as §1
smiles,measurement,setting,value
CN1C[C@@H]2C[C@H]1CN2c1cc2c(cc1F)c(=O)c(C(=O)O)cn2C1CC1 [DANOFLOXACIN],MIC,Salmonella typhimurium [1],< 0.015 µg/mL
same,MIC,Salmonella typhimurium [2],0.5 µg/mL
same,MIC,Salmonella typhimurium [3],0.06 µg/mL
same,MIC,Salmonella typhimurium [4],2 µg/mL
same,MIC,Salmonella typhimurium [5],0.03 µg/mL
same,MIC,Salmonella typhimurium [6],0.03 µg/mL
same,MIC,Salmonella typhimurium [7],0.03 µg/mL
same,MIC,Salmonella typhimurium [8],4 µg/mL
same,MIC,Salmonella typhimurium [9],0.06 µg/mL
same,MIC,Salmonella typhimurium [10],4 µg/mL
same,MIC,Salmonella typhimurium [11],> 16 µg/mL
same,MIC,Salmonella typhimurium [12],0.25 µg/mL
same,MIC,Salmonella typhimurium [13],> 16 µg/mL
same,MIC,Salmonella typhimurium [14],0.12 µg/mL
same,MIC,Salmonella typhimurium [15],0.25 µg/mL
same,MIC,Salmonella typhimurium [16],0.06 µg/mL
same,MIC,Salmonella typhimurium [17],0.03 µg/mL
same,MIC,Salmonella typhimurium [18],1 µg/mL
same,MIC,Salmonella typhimurium [19],0.03 µg/mL
same,MIC,Salmonella typhimurium [20],0.25 µg/mL
same,MIC,Salmonella typhimurium [21],< 0.015 µg/mL
same,MIC,Salmonella typhimurium [22],4 µg/mL
same,MIC,Salmonella typhimurium [23],0.06 µg/mL
same,MIC,Salmonella typhimurium [24],> 16 µg/mL
same,MIC,Salmonella typhimurium [25],> 16 µg/mL
same,MIC,Salmonella typhimurium [26],4 µg/mL
same,MIC,Salmonella typhimurium [27],0.06 µg/mL
same,MIC,Salmonella typhimurium [28],0.5 µg/mL
same,MIC,Salmonella typhimurium [29],0.03 µg/mL
same,MIC,Salmonella typhimurium [30],< 0.015 µg/mL
same,MIC,Salmonella typhimurium [31],4 µg/mL
same,MIC,Salmonella typhimurium [32],0.06 µg/mL
same,MIC,Salmonella typhimurium [33],0.06 µg/mL
same,MIC,Salmonella typhimurium [34],0.25 µg/mL
same,MIC,Salmonella typhimurium [35],0.25 µg/mL
same,MIC,Salmonella typhimurium [36],> 16 µg/mL
same,MIC,Salmonella typhimurium [37],0.25 µg/mL
same,MIC,Salmonella typhimurium [38],0.12 µg/mL
same,MIC,Salmonella typhimurium [39],4 µg/mL
same,MIC,Salmonella typhimurium [40],< 0.015 µg/mL
same,MIC,Salmonella typhimurium [41],0.03 µg/mL
same,MIC,Salmonella typhimurium [42],4 µg/mL
same,MIC,Salmonella typhimurium [43],4 µg/mL
same,MIC,Salmonella typhimurium [44],0.03 µg/mL
CCn1cc(C(=O)O)c(=O)c2ccc(C)nc21 [NALIDIXIC ACID],MIC,Salmonella typhimurium [1],8 µg/mL
same,MIC,Salmonella typhimurium [2],256 µg/mL
same,MIC,Salmonella typhimurium [3],32 µg/mL
same,MIC,Salmonella typhimurium [4],> 256 µg/mL
same,MIC,Salmonella typhimurium [5],4 µg/mL
same,MIC,Salmonella typhimurium [6],8 µg/mL
same,MIC,Salmonella typhimurium [7],4 µg/mL
same,MIC,Salmonella typhimurium [8],> 256 µg/mL
same,MIC,Salmonella typhimurium [9],4 µg/mL
same,MIC,Salmonella typhimurium [10],> 256 µg/mL
same,MIC,Salmonella typhimurium [11],> 256 µg/mL
same,MIC,Salmonella typhimurium [12],32 µg/mL
same,MIC,Salmonella typhimurium [13],> 256 µg/mL
same,MIC,Salmonella typhimurium [14],64 µg/mL
same,MIC,Salmonella typhimurium [15],> 256 µg/mL
same,MIC,Salmonella typhimurium [16],32 µg/mL
same,MIC,Salmonella typhimurium [17],16 µg/mL
same,MIC,Salmonella typhimurium [18],64 µg/mL
same,MIC,Salmonella typhimurium [19],16 µg/mL
same,MIC,Salmonella typhimurium [20],32 µg/mL
same,MIC,Salmonella typhimurium [21],0.5 µg/mL
same,MIC,Salmonella typhimurium [22],> 256 µg/mL
same,MIC,Salmonella typhimurium [23],4 µg/mL
same,MIC,Salmonella typhimurium [24],> 256 µg/mL
same,MIC,Salmonella typhimurium [25],> 256 µg/mL
same,MIC,Salmonella typhimurium [26],> 256 µg/mL
same,MIC,Salmonella typhimurium [27],32 µg/mL
same,MIC,Salmonella typhimurium [28],256 µg/mL
same,MIC,Salmonella typhimurium [29],4 µg/mL
same,MIC,Salmonella typhimurium [30],1 µg/mL
same,MIC,Salmonella typhimurium [31],256 µg/mL
same,MIC,Salmonella typhimurium [32],32 µg/mL
same,MIC,Salmonella typhimurium [33],4 µg/mL
same,MIC,Salmonella typhimurium [34],128 µg/mL
same,MIC,Salmonella typhimurium [35],> 256 µg/mL
same,MIC,Salmonella typhimurium [36],> 256 µg/mL
same,MIC,Salmonella typhimurium [37],64 µg/mL
same,MIC,Salmonella typhimurium [38],64 µg/mL
same,MIC,Salmonella typhimurium [39],> 256 µg/mL
same,MIC,Salmonella typhimurium [40],1 µg/mL
same,MIC,Salmonella typhimurium [41],1 µg/mL
same,MIC,Salmonella typhimurium [42],256 µg/mL
same,MIC,Salmonella typhimurium [43],256 µg/mL
same,MIC,Salmonella typhimurium [44],4 µg/mL
